ChEMBL document CHEMBL4261538, “Synthesis and molecular docking studies of xanthone attached amino acids as potential antimicrobial and anti-inflammatory agents” (Medchemcomm, 2017)
Values after ≈ are worked out from the molar mass of the structure shown.

Experiments:
[1] = tested on: Staphylococcus aureus; experiment: Antibacterial activity against Staphylococcus aureus at 100 ug/ml incubated for 24 hrs by agar well diffusion method; type: functional; conditions: read-out: DIZ
Outline: (§1)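 Bacteria grown in nutrient broth at 37 °C for 24 h, then subcultured at room temperature. Compounds dissolved in DMSO at 5 mg mL⁻¹ and 5–20 µL added to 6 mm wells, giving 25, 50, 75, 100 µg per well. Gentamicin was the positive control and DMSO the negative control. Plates held at 37 °C for 24 h, then inhibition zone diameter (mm) measured. Values are means of three determinations.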

[2] = tested on: Fusarium oxysporum; experiment: Antifungal activity against Fusarium oxysporum at 100 ug/ml incubated for 48 hrs by agar well diffusion method; type: functional; conditions: read-out: DIZ
Outline: (§2)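 Compounds dissolved in DMSO at 5 mg mL⁻¹ and 5–20 µL added to 6 mm wells, giving 25, 50, 75, 100 µg per well. Bavistin was the positive control and DMSO the negative control. Plates incubated at 28 °C for 48 h, then inhibition zone diameter (mm) measured. Values are means of three determinations.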

[3] = tested on: Aspergillus niger; experiment: Antifungal activity against Aspergillus niger at 50 ug/ml incubated for 48 hrs by agar well diffusion method; type: functional; conditions: read-out: DIZ; outline: as §2
[4] = tested on: Fusarium oxysporum; experiment: Antifungal activity against Fusarium oxysporum at 25 ug/ml incubated for 48 hrs by agar well diffusion method; type: functional; conditions: read-out: DIZ; outline: as §2
[5] = tested on: Candida albicans; experiment: Antifungal activity against Candida albicans at 25 ug/ml incubated for 48 hrs by agar well diffusion method; type: functional; conditions: read-out: DIZ; outline: as §2
[6] = tested on: Bacillus subtilis; experiment: Antibacterial activity against Bacillus subtilis at 100 ug/ml incubated for 24 hrs by agar well diffusion method; type: functional; conditions: read-out: DIZ; outline: as §1
[7] = tested on: Fusarium oxysporum; experiment: Antifungal activity against Fusarium oxysporum at 50 ug/ml incubated for 48 hrs by agar well diffusion method; type: functional; conditions: read-out: DIZ; outline: as §2
[8] = tested on: Staphylococcus aureus; experiment: Antibacterial activity against Staphylococcus aureus incubated for 24 hrs by microdilution method; type: functional
[9] = tested on: Bacillus subtilis; experiment: Antibacterial activity against Bacillus subtilis at 75 ug/ml incubated for 24 hrs by agar well diffusion method; type: functional; conditions: read-out: DIZ; outline: as §1
[10] = tested on: Candida albicans; experiment: Antifungal activity against Candida albicans at 75 ug/ml incubated for 48 hrs by agar well diffusion method; type: functional; conditions: read-out: DIZ; outline: as §2
[11] = tested on: Staphylococcus aureus; experiment: Antibacterial activity against Staphylococcus aureus at 50 ug/ml incubated for 24 hrs by agar well diffusion method; type: functional; conditions: read-out: DIZ; outline: as §1
[12] = tested on: Candida albicans; experiment: Antifungal activity against Candida albicans incubated for 48 to 72 hrs by microdilution method; type: functional
Outline: (§3)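 Sabouraud agar plates inoculated with fungal suspension at 10⁵ CFU mL⁻¹ plus serially diluted compounds and bavistin reference, both in DMSO. Incubated at 25 °C for 48–72 h. MIC is the lowest concentration completely inhibiting growth. Values are means of three determinations.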

[13] = tested on: Klebsiella pneumoniae; experiment: Antibacterial activity against Klebsiella pneumoniae at 25 ug/ml incubated for 24 hrs by agar well diffusion method; type: functional; conditions: read-out: DIZ; outline: as §1
[14] = tested on: Klebsiella pneumoniae; experiment: Antibacterial activity against Klebsiella pneumoniae at 50 ug/ml incubated for 24 hrs by agar well diffusion method; type: functional; conditions: read-out: DIZ; outline: as §1
[15] = tested on: Aspergillus niger; experiment: Antifungal activity against Aspergillus niger at 75 ug/ml incubated for 48 hrs by agar well diffusion method; type: functional; conditions: read-out: DIZ; outline: as §2
[16] = tested on: Escherichia coli; experiment: Antibacterial activity against Escherichia coli at 25 ug/ml incubated for 24 hrs by agar well diffusion method; type: functional; conditions: read-out: DIZ; outline: as §1
[17] = tested on: Erythrocyte; experiment: Anti-inflammatory activity in human RBC assessed as inhibition of hypotonic solution-induced hemolysis after 10 mins by spectrophotometric method; type: functional, cell-based
Outline: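 Human blood (heparinized) washed with 0.9% saline, packed cells made into a 40% v/v stock in isotonic phosphate buffer (154 mM NaCl, 10 mM sodium phosphate, pH 7.4). Stock RBC mixed with hypotonic buffer (50 mM NaCl, 10 mM phosphate, pH 7.4) plus sample at 20–100 µg mL⁻¹.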

[18] = tested on: Fusarium oxysporum; experiment: Antifungal activity against Fusarium oxysporum at 75 ug/ml incubated for 48 hrs by agar well diffusion method; type: functional; conditions: read-out: DIZ; outline: as §2
[19] = tested on: Escherichia coli; experiment: Antibacterial activity against Escherichia coli at 50 ug/ml incubated for 24 hrs by agar well diffusion method; type: functional; conditions: read-out: DIZ; outline: as §1
[20] = tested on: Klebsiella pneumoniae; experiment: Antibacterial activity against Klebsiella pneumoniae at 100 ug/ml incubated for 24 hrs by agar well diffusion method; type: functional; conditions: read-out: DIZ; outline: as §1
[21] = tested on: Bacillus subtilis; experiment: Antibacterial activity against Bacillus subtilis at 50 ug/ml incubated for 24 hrs by agar well diffusion method; type: functional; conditions: read-out: DIZ; outline: as §1
[22] = tested on: Aspergillus niger; experiment: Antifungal activity against Aspergillus niger at 25 ug/ml incubated for 48 hrs by agar well diffusion method; type: functional; conditions: read-out: DIZ; outline: as §2
[23] = tested on: Bacillus subtilis; experiment: Antibacterial activity against Bacillus subtilis at 25 ug/ml incubated for 24 hrs by agar well diffusion method; type: functional; conditions: read-out: DIZ; outline: as §1
[24] = tested on: Staphylococcus aureus; experiment: Induction of cell membrane damage in Staphylococcus aureus assessed as cell content leakage at MIC by spectrophotometric method; type: functional, organism-based; conditions: TDE = time-dependent effect
Outline: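 Log-phase S. aureus inoculated into 0.1% sterile peptone water, with an untreated control, and held at 37 °C for 0, 30, 60 and 120 min. 1 mL of broth centrifuged and supernatant OD read at 260 nm to measure released DNA. Run in triplicate, repeated three times.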

[25] = tested on: Bacillus subtilis; experiment: Antibacterial activity against Bacillus subtilis incubated for 24 hrs by microdilution method; type: functional
[26] = tested on: Candida albicans; experiment: Antifungal activity against Candida albicans at 50 ug/ml incubated for 48 hrs by agar well diffusion method; type: functional; conditions: read-out: DIZ; outline: as §2
[27] = tested on: Staphylococcus aureus; experiment: Antibacterial activity against Staphylococcus aureus at 75 ug/ml incubated for 24 hrs by agar well diffusion method; type: functional; conditions: read-out: DIZ; outline: as §1
[28] = tested on: Escherichia coli; experiment: Antibacterial activity against Escherichia coli at 75 ug/ml incubated for 24 hrs by agar well diffusion method; type: functional; conditions: read-out: DIZ; outline: as §1
[29] = tested on: Staphylococcus aureus; experiment: Antibacterial activity against Staphylococcus aureus at 25 ug/ml incubated for 24 hrs by agar well diffusion method; type: functional; conditions: read-out: DIZ; outline: as §1
[30] = tested on: Escherichia coli; experiment: Antibacterial activity against Escherichia coli incubated for 24 hrs by microdilution method; type: functional
[31] = tested on: Aspergillus niger; experiment: Antifungal activity against Aspergillus niger at 100 ug/ml incubated for 48 hrs by agar well diffusion method; type: functional; conditions: read-out: DIZ; outline: as §2
[32] = tested on: Escherichia coli; experiment: Antibacterial activity against Escherichia coli at 100 ug/ml incubated for 24 hrs by agar well diffusion method; type: functional; conditions: read-out: DIZ; outline: as §1
[33] = tested on: Fusarium oxysporum; experiment: Antifungal activity against Fusarium oxysporum incubated for 48 to 72 hrs by microdilution method; type: functional; outline: as §3
[34] = tested on: Aspergillus niger; experiment: Antifungal activity against Aspergillus niger incubated for 48 to 72 hrs by microdilution method; type: functional; outline: as §3
[35] = tested on: Klebsiella pneumoniae; experiment: Antibacterial activity against Klebsiella pneumoniae at 75 ug/ml incubated for 24 hrs by agar well diffusion method; type: functional; conditions: read-out: DIZ; outline: as §1
[36] = tested on: Klebsiella pneumoniae; experiment: Antibacterial activity against Klebsiella pneumoniae incubated for 24 hrs by microdilution method; type: functional
[37] = tested on: Candida albicans; experiment: Antifungal activity against Candida albicans at 100 ug/ml incubated for 48 hrs by agar well diffusion method; type: functional; conditions: read-out: DIZ; outline: as §2

Compound: CC(C)(C)OC(=O)N[C@@H](Cc1ccc(O)cc1)C(=O)Oc1ccc2c(=O)c3ccccc3oc2c1
- zone of inhibition at 100 µg/mL [1]: 36 mm
- zone of inhibition at 100 µg/mL [2]: 42 mm
- zone of inhibition at 50 µg/mL [3]: 30 mm
- zone of inhibition at 25 µg/mL [4]: 22 mm
- zone of inhibition at 25 µg/mL [5]: 20 mm
- zone of inhibition at 100 µg/mL [6]: 37 mm
- zone of inhibition at 50 µg/mL [7]: 29 mm
- MIC [8]: 21 µg/mL (≈ 44.2 µM)
- zone of inhibition at 75 µg/mL [9]: 35 mm
- zone of inhibition at 75 µg/mL [10]: 34 mm
- zone of inhibition at 50 µg/mL [11]: 26 mm
- MIC [12]: 24 µg/mL (≈ 50.5 µM)
- zone of inhibition at 25 µg/mL [13]: 18 mm
- zone of inhibition at 50 µg/mL [14]: 24 mm
- zone of inhibition at 75 µg/mL [15]: 37 mm
- zone of inhibition at 25 µg/mL [16]: 20 mm
- IC50 [17]: 32 µg/mL (≈ 67.3 µM)
- zone of inhibition at 75 µg/mL [18]: 36 mm
- zone of inhibition at 50 µg/mL [19]: 27 mm
- zone of inhibition at 100 µg/mL [20]: 34 mm
- zone of inhibition at 50 µg/mL [21]: 28 mm
- zone of inhibition at 25 µg/mL [22]: 22 mm
- zone of inhibition at 25 µg/mL [23]: 20 mm
- Activity [24]: Tde
- MIC [25]: 20 µg/mL (≈ 42.1 µM)
- zone of inhibition at 50 µg/mL [26]: 29 mm
- zone of inhibition at 75 µg/mL [27]: 32 mm
- zone of inhibition at 75 µg/mL [28]: 33 mm
- zone of inhibition at 25 µg/mL [29]: 20 mm
- MIC [30]: 19 µg/mL (≈ 40 µM)
- zone of inhibition at 100 µg/mL [31]: 41 mm
- zone of inhibition at 100 µg/mL [32]: 36 mm
- MIC [33]: 22 µg/mL (≈ 46.3 µM)
- MIC [34]: 22 µg/mL (≈ 46.3 µM)
- zone of inhibition at 75 µg/mL [35]: 30 mm
- MIC [36]: 24 µg/mL (≈ 50.5 µM)
- zone of inhibition at 100 µg/mL [37]: 37 mm
